Measured values: ChEMBL document CHEMBL2202974 (J Med Chem, 2011)

Tests used:
[1] = Lipophilicity, log D of the compound by shake flask method; format: physicochemical; details: octanol/water
How it was run: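 Shake-flask log D at pH 7.4 on the nonradioactive compound. Each enantiomer was measured.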

[2] = system: Brain; experiment: Drug uptake in rat brain at 6 ug/ml, iv at 10 mins by LC/MS analysis; format: ADME, organism-based; details: in vivo
How it was run: (§1)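 Male Sprague-Dawley rats (230–280 g), non-anesthetised. Ligand in 25% β-cyclodextrin diluted to 6 μg/mL and given iv via tail vein at 0.5 mL/kg (3 μg/kg), n = 3–4 per group. Rats killed at 10, 20, 40 or 60 min. Hypothalamus and striatum extracted in acetonitrile/0.1% formic acid and quantified by LC-MS/MS against spiked brain standards. Result expressed as %SUV.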

[3] = system: Brain; experiment: Drug uptake in rat brain at 6 ug/ml, iv after 1 hr by LC/MS analysis; format: ADME, organism-based; details: in vivo; how it was run: as §1
[4] = Lipophilicity, log D of the compound by radiometric method; format: physicochemical; details: octanol/water
How it was run: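 log D at pH 7.4 measured radiometrically on the carbon-11-labelled form of the ligand. Six determinations, reported as mean ± SD.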

[5] = system: Brain; experiment: Drug uptake in rat brain at 6 ug/ml, iv up to 1 hr by LC/MS analysis; format: ADME, organism-based; details: in vivo; how it was run: as §1
[6] = Drug uptake in monkey lateral temporal cortex at 4.92 to 6.6 mCi, iv administered as bolus dose measured up to 20 mins by PET imaging analysis; format: ADME, organism-based, Macaca mulatta; details: rhesus monkey, in vivo
[7] = Drug uptake in SB612111-pretreated monkey cerebellum at 4.92 to 6.6 mCi, iv administered at 10 mins post SB612111-treatment measured within 10 mins by PET imaging analysis; format: ADME, organism-based, Macaca mulatta; details: rhesus monkey, in vivo
[8] = Drug uptake in SB612111-pretreated monkey caudate at 4.92 to 6.6 mCi, iv administered at 10 mins post SB612111-treatment measured within 10 mins by PET imaging analysis; format: ADME, organism-based, Macaca mulatta, Caudate nucleus; details: rhesus monkey, in vivo
[9] = Drug uptake in monkey caudate at 4.92 to 6.6 mCi, iv administered as bolus dose measured at 120 mins by PET imaging analysis; format: ADME, organism-based, Macaca mulatta, Caudate nucleus; details: rhesus monkey, in vivo, 2 h
[10] = Drug uptake in monkey cerebellum at 4.92 to 6.6 mCi, iv administered as bolus dose measured at 120 mins by PET imaging analysis; format: ADME, organism-based, Macaca mulatta; details: rhesus monkey, in vivo, 2 h
[11] = Drug uptake in monkey hypothalamus at 4.92 to 6.6 mCi, iv administered as bolus dose measured at 120 mins by PET imaging analysis; format: ADME, organism-based, Macaca mulatta; details: rhesus monkey, in vivo, 2 h
[12] = Drug uptake in SB612111-pretreated monkey amygdala at 4.92 to 6.6 mCi, iv administered at 10 mins post SB612111-treatment measured from 10 to 120 mins by PET imaging analysis; format: ADME, organism-based, Macaca mulatta; details: rhesus monkey, in vivo
[13] = Drug uptake in monkey amygdala at 4.92 to 6.6 mCi, iv administered as bolus dose measured up to 20 mins by PET imaging analysis; format: ADME, organism-based, Macaca mulatta; details: rhesus monkey, in vivo
[14] = Drug uptake in monkey caudate at 4.92 to 6.6 mCi, iv administered as bolus dose measured up to 20 mins by PET imaging analysis; format: ADME, organism-based, Macaca mulatta, Caudate nucleus; details: rhesus monkey, in vivo
[15] = Drug uptake in monkey amygdala at 4.92 to 6.6 mCi, iv administered as bolus dose measured at 120 mins by PET imaging analysis; format: ADME, organism-based, Macaca mulatta; details: rhesus monkey, in vivo, 2 h
[16] = Drug uptake in monkey hypothalamus at 4.92 to 6.6 mCi, iv administered as bolus dose measured up to 20 mins by PET imaging analysis; format: ADME, organism-based, Macaca mulatta; details: rhesus monkey, in vivo
[17] = Drug uptake in SB612111-pretreated monkey hypothalamus at 4.92 to 6.6 mCi, iv administered at 10 mins post SB612111-treatment measured within 10 mins by PET imaging analysis; format: ADME, organism-based, Macaca mulatta; details: rhesus monkey, in vivo
[18] = Drug uptake in SB612111-pretreated monkey amygdala at 4.92 to 6.6 mCi, iv administered at 10 mins post SB612111-treatment measured within 10 mins by PET imaging analysis; format: ADME, organism-based, Macaca mulatta; details: rhesus monkey, in vivo
[19] = Drug uptake in SB612111-pretreated monkey hypothalamus at 4.92 to 6.6 mCi, iv administered at 10 mins post SB612111-treatment measured from 10 to 120 mins by PET imaging analysis; format: ADME, organism-based, Macaca mulatta; details: rhesus monkey, in vivo
[20] = Drug uptake in SB612111-pretreated monkey cerebellum at 4.92 to 6.6 mCi, iv administered at 10 mins post SB612111-treatment measured from 10 to 120 mins by PET imaging analysis; format: ADME, organism-based, Macaca mulatta; details: rhesus monkey, in vivo
[21] = Drug uptake in monkey lateral temporal cortex at 4.92 to 6.6 mCi, iv administered as bolus dose measured at 120 mins by PET imaging analysis; format: ADME, organism-based, Macaca mulatta; details: rhesus monkey, in vivo, 2 h
[22] = Drug uptake in SB612111-pretreated monkey lateral temporal cortex at 4.92 to 6.6 mCi, iv administered at 10 mins post SB612111-treatment measured within 10 mins by PET imaging analysis; format: ADME, organism-based, Macaca mulatta; details: rhesus monkey, in vivo
[23] = Drug uptake in SB612111-pretreated monkey caudate at 4.92 to 6.6 mCi, iv administered at 10 mins post SB612111-treatment measured from 10 to 120 mins by PET imaging analysis; format: ADME, organism-based, Macaca mulatta, Caudate nucleus; details: rhesus monkey, in vivo
[24] = Drug uptake in monkey cerebellum at 4.92 to 6.6 mCi, iv administered as bolus dose measured up to 20 mins by PET imaging analysis; format: ADME, organism-based, Macaca mulatta; details: rhesus monkey, in vivo
[25] = Drug uptake in SB612111-pretreated monkey lateral temporal cortex at 4.92 to 6.6 mCi, iv administered at 10 mins post SB612111-treatment measured from 10 to 120 mins by PET imaging analysis; format: ADME, organism-based, Macaca mulatta; details: rhesus monkey, in vivo
[26] = molecular target: Nociceptin receptor (Homo sapiens, UniProt P41146); experiment: Displacement of [3H]nociceptin from human recombinant NOP receptor expressed in CHO cells after 60 mins by microbeta scintillation counting; format: cell-based
[27] = Drug uptake in SB612111-pretreated monkey hypothalamus at 4.92 to 6.6 mCi, iv administered at 10 mins post SB612111-treatment measured from 10 to 90 mins by PET imaging analysis; format: ADME, organism-based, Macaca mulatta; details: rhesus monkey, in vivo
[28] = Drug uptake in monkey hypothalamus at 4.92 to 6.6 mCi, iv administered as bolus dose measured at 90 mins by PET imaging analysis; format: ADME, organism-based, Macaca mulatta; details: rhesus monkey, in vivo
[29] = Drug uptake in SB612111-pretreated monkey amygdala at 4.92 to 6.6 mCi, iv administered at 10 mins post SB612111-treatment measured from 10 to 90 mins by PET imaging analysis; format: ADME, organism-based, Macaca mulatta; details: rhesus monkey, in vivo
[30] = Drug uptake in monkey amygdala at 4.92 to 6.6 mCi, iv administered as bolus dose measured at 90 mins by PET imaging analysis; format: ADME, organism-based, Macaca mulatta; details: rhesus monkey, in vivo
[31] = Drug uptake in monkey caudate at 4.92 to 6.6 mCi, iv administered as bolus dose measured at 90 mins by PET imaging analysis; format: ADME, organism-based, Macaca mulatta, Caudate nucleus; details: rhesus monkey, in vivo
[32] = Drug uptake in SB612111-pretreated monkey lateral temporal cortex at 4.92 to 6.6 mCi, iv administered at 10 mins post SB612111-treatment measured from 10 to 90 mins by PET imaging analysis; format: ADME, organism-based, Macaca mulatta; details: rhesus monkey, in vivo
[33] = Drug uptake in monkey cerebellum at 4.92 to 6.6 mCi, iv administered as bolus dose measured at 90 mins by PET imaging analysis; format: ADME, organism-based, Macaca mulatta; details: rhesus monkey, in vivo
[34] = Drug uptake in SB612111-pretreated monkey caudate at 4.92 to 6.6 mCi, iv administered at 10 mins post SB612111-treatment measured from 10 to 90 mins by PET imaging analysis; format: ADME, organism-based, Macaca mulatta, Caudate nucleus; details: rhesus monkey, in vivo
[35] = Drug uptake in monkey lateral temporal cortex at 4.92 to 6.6 mCi, iv administered as bolus dose measured at 90 mins by PET imaging analysis; format: ADME, organism-based, Macaca mulatta; details: rhesus monkey, in vivo
[36] = Drug uptake in SB612111-pretreated monkey cerebellum at 4.92 to 6.6 mCi, iv administered at 10 mins post SB612111-treatment measured from 10 to 90 mins by PET imaging analysis; format: ADME, organism-based, Macaca mulatta; details: rhesus monkey, in vivo

Nociceptin receptor, sequence (P41146 whole entry): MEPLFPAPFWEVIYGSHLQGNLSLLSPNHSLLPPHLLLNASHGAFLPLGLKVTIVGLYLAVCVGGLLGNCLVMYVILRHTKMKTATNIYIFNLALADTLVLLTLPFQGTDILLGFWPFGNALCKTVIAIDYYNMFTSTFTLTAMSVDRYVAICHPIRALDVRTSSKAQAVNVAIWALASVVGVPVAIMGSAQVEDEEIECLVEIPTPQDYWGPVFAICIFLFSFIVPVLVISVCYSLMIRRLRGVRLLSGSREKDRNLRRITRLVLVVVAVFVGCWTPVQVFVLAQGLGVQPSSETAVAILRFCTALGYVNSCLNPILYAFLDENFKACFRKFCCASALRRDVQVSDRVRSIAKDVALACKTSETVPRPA

CC(C)N(C)C(=O)[C@H](Cc1ccccc1F)CN1CCC2(CC1)OCCc1cc(F)sc12
logD [1]: 4.47

CNC(=O)[C@@H](Cc1ccccc1F)CN1CCC2(CC1)OCCc1cc(F)sc12 [NOP-1A]
SUV [2]: 280%
Drug uptake [3]: Not Active
logD [4]: 3.41
Drug uptake [5]: Active

CC(C)N(C)C(=O)[C@@H](Cc1ccccc1F)CN1CCC2(CC1)OCCc1cc(F)sc12
SUV [2]: 453%
Drug uptake [3]: Not Active
Drug uptake [5]: Active

CC(C)N([11CH3])C(=O)[C@@H](Cc1ccccc1F)CN1CCC2(CC1)OCCc1cc(F)sc12
Drug uptake [6]: Active
Drug uptake [7]: Active
Drug uptake [8]: Active
Drug uptake [9]: Not Active
Drug uptake [10]: Not Active
Drug uptake [11]: Not Active
Drug uptake [12]: Not Active
Drug uptake [13]: Active
Drug uptake [14]: Active
Drug uptake [15]: Not Active
Drug uptake [16]: Active
Drug uptake [17]: Active
Drug uptake [18]: Active
Drug uptake [19]: Not Active
Drug uptake [20]: Not Active
Drug uptake [21]: Not Active
Drug uptake [22]: Active
Drug uptake [23]: Not Active
Drug uptake [24]: Active
Drug uptake [25]: Not Active

NC(=O)[C@H](Cc1ccccc1Cl)CN1CCC2(CC1)OCCc1cc(F)sc12
Ki [26]: 17.1 nM

NC(=O)[C@@H](Cc1ccccc1Cl)CN1CCC2(CC1)OCCc1cc(F)sc12
Ki [26]: 0.101 nM

CNC(=O)[C@@H](Cc1ccccc1Cl)CN1CCC2(CC1)OCCc1cc(F)sc12
SUV [2]: 280%
Drug uptake [3]: Not Active
Drug uptake [5]: Active

[11CH3]NC(=O)[C@@H](Cc1ccccc1Cl)CN1CCC2(CC1)OCCc1cc(F)sc12
Drug uptake [6]: Active
Drug uptake [7]: Active
Drug uptake [27]: Not Active
Drug uptake [28]: Not Active
Drug uptake [8]: Active
Drug uptake [29]: Not Active
Drug uptake [30]: Not Active
Drug uptake [31]: Not Active
Drug uptake [13]: Active
Drug uptake [32]: Not Active
Drug uptake [14]: Active
Drug uptake [33]: Not Active
Drug uptake [34]: Not Active
Drug uptake [16]: Active
Drug uptake [17]: Active
Drug uptake [18]: Active
Drug uptake [35]: Not Active
Drug uptake [22]: Active
Drug uptake [24]: Active
Drug uptake [36]: Not Active

CNC(=O)[C@H](Cc1ccccc1Cl)CN1CCC2(CC1)OCCc1cc(F)sc12
logD [1]: 3.9
